Assay results reported in ChEMBL document CHEMBL1914440, “Discovery of potent, selective, and orally bioavailable alkynylphenoxyacetic acid CRTH2 (DP2) receptor antagonists for the treatment of allergic inflammatory diseases” (J Med Chem, 2011).
pIC50, pKi: −log10 of the molar value. Calls of active or inactive are those of the source. The rule behind the calls is not given here.

Tests used:
[1] = Percentage unbound in mouse plasma; assay type: ADME, cell-free
[2] = Oral bioavailability in BALB/c mouse at 5 mg/kg by LC/MS/MS analysis; assay type: ADME, organism-based; conditions: in vivo
Summary of the method: (§1)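 Mouse PK after a 5 mg/kg oral dose.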

[3] = Clearance in BALB/c mouse at 5 mg/kg, po by LC/MS/MS analysis; assay type: ADME, organism-based; parameters: dose 5 mg/kg, route oral; conditions: in vivo
[4] = AUC in BALB/c mouse at 5 mg/kg, po; assay type: ADME, organism-based; parameters: dose 5 mg/kg, route oral; conditions: plasma; summary of the method: as §1
[5] = Percentage unbound in human plasma; assay type: ADME, cell-free
[6] = Percentage unbound in rat plasma; assay type: ADME, cell-free
[7] = biological target: T1, Prostaglandin D2 receptor 2 (Homo sapiens, UniProt Q9Y5Y4); assay: Displacement of [3H]PGD2 from human CRTH2 expressed in chinese hamster CHO cells by liquid scintillation counting; assay type: cell-based
T1 sequence (Q9Y5Y4 whole entry): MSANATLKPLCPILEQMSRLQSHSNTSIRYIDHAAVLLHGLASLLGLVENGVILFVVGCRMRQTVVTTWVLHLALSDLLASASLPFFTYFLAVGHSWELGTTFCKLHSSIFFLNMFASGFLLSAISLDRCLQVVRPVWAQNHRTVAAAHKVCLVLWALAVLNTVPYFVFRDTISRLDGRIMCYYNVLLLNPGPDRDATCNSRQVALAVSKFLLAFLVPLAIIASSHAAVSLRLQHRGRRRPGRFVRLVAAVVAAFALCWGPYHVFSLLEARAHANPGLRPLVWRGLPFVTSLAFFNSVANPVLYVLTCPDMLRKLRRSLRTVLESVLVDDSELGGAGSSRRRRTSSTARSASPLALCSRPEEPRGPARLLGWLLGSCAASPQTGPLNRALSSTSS
Summary of the method: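 Scintillation proximity competition assay: 2–5 μg human CRTH2 cell membranes, 1.5 nM [3H]PGD2, WGA-SPA beads, 10 mM HEPES/KOH pH 7.4, 10 mM MnCl2, protease inhibitors, 1% DMSO; 90 min, room temperature, shaking. Nonspecific binding defined with 1 μM PGD2. Ki by Cheng–Prusoff, mean of ≥3 independent dose–response experiments.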

[8] = Intrinsic clearance in human liver microsomes assessed per mg of protein at 1 uM by LC/MS/MS analysis; assay type: ADME, Microsome
[9] = biological target: T2, Prostaglandin D2 receptor 2 (Homo sapiens) (UniProt Q9Y5Y4); assay: Partial agonist activity at human CRTH2 expressed in chinese hamster CHO cells by cellular dielectric spectroscopy relative to PGD2; assay type: functional, cell-based
T2 sequence (whole entry): T1 sequence (Q9Y5Y4 whole entry)
Summary of the method: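 CHO-CRTH2 cells seeded at 100000/well, grown 24 h at 37 °C, washed into HBSS/10 mM HEPES pH 7.4 with 1% DMSO; impedance recorded. Agonism: compound alone, 25 min read. Antagonism: PGD2 at EC80 added to cell–compound mixture, 25 min read. Run with 0.1% BSA.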

[10] = Intrinsic clearance in rat liver microsomes assessed per mg of protein at 1 uM by LC/MS/MS analysis; assay type: ADME, Microsome
[11] = AUC in BALB/c mouse at 1 mg/kg, po; assay type: ADME, organism-based; parameters: dose 1 mg/kg, route oral; conditions: plasma
Mus musculus [12] = assay: Antiinflammatory activity in BALB/c mouse contact hypersensitivity model assessed as inhibition of FITC-mediated ear swelling at 10 mg/kg, po administered 1 hr prior to and 7 hrs after the FITC-challenge measured 24 hrs after final dose; assay type: functional
Summary of the method: (§2)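 Female 9-week-old BALB/c mice sensitized on days 0 and 1 with 0.5% FITC in acetone/dibutyl phthalate (sham group: vehicle only). Right ear challenged on day 6 with 0.5% FITC. Compound given by oral gavage 1 h before and 7 h after challenge. Ear thickness measured before and 24 h after challenge. Reported as mean % inhibition ± SEM.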

[13] = Half life in BALB/c mouse at 5 mg/kg, po by LC/MS/MS analysis; assay type: ADME, organism-based; parameters: dose 5 mg/kg, route oral; conditions: in vivo
Mus musculus [14] = assay: Antiinflammatory activity in BALB/c mouse model assessed as inhibition of ovalbumin-induced eosinophil accumulation in bronchoalveolar lavage fluid at 3 mg/kg, po administered 1 hr prior to and 7 hrs after ovalbumin challenge for 3 days measured 8 hrs after final dose by cell counting; assay type: functional; conditions: Lung
Summary of the method: (§3)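 Compound given by oral gavage 1 h before and 7 h after each challenge. BAL taken 8 h after the last challenge. Total cells counted by hemocytometer; eosinophils counted on DiffQuik-stained cytospins. Reported as mean % inhibition ± SEM.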

Mus musculus [15] = assay: Antiinflammatory activity in BALB/c mouse model assessed as inhibition of ovalbumin-induced eosinophil accumulation in bronchoalveolar lavage fluid at 30 mg/kg, po administered 1 hr prior to and 7 hrs after ovalbumin challenge for 3 days measured 8 hrs after final dose by cell counting; assay type: functional; conditions: Lung; summary of the method: as §3
[16] = biological target: T1, Prostaglandin D2 receptor 2; assay: Antagonist activity at human CRTH2 expressed in human CHO cells by cellular dielectric spectroscopy
[17] = biological target: T3, Prostaglandin D2 receptor 2 (Mus musculus, UniProt Q9Z2J6); assay: Displacement of [3H]PGD2 from mouse CRTH2 expressed in human HEK cells by liquid scintillation counting; assay type: cell-based, HEK293
T3 sequence (Q9Z2J6 whole entry): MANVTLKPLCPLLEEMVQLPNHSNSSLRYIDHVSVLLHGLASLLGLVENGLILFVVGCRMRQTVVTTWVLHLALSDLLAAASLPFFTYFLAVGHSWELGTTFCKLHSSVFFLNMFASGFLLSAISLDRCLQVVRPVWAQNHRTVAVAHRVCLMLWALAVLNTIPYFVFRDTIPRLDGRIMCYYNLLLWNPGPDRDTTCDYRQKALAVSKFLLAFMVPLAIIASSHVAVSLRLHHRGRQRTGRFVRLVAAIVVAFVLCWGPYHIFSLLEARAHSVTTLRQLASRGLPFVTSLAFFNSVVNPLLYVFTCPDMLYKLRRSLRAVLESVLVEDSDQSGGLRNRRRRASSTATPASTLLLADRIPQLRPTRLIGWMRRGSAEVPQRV
Summary of the method: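 Mouse CRTH2 cDNA stably expressed in HEK293(EBNA) cells (hygromycin-selected) and membranes made by nitrogen cavitation. SPA competition uses 2–5 μg membranes, 1.5 nM [3H]PGD2, HEPES/KOH pH 7.4 with 10 mM MnCl2, 1% DMSO, 90 min at room temperature. Nonspecific binding defined with 1 μM PGD2. Ki by Cheng–Prusoff, ≥3 independent experiments.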

Mus musculus [18] = assay: Antiinflammatory activity in BALB/c mouse contact hypersensitivity model assessed as inhibition of FITC-mediated ear swelling at 30 mg/kg, po administered 1 hr prior to and 7 hrs after the FITC-challenge measured 24 hrs after final dose; assay type: functional; summary of the method: as §2
[19] = Half life in BALB/c mouse at 1 mg/kg, iv by LC/MS/MS analysis; assay type: ADME, organism-based; parameters: dose 1 mg/kg, route intravenous; conditions: in vivo
Mus musculus [20] = assay: Antiinflammatory activity in BALB/c mouse model assessed as inhibition of ovalbumin-induced eosinophil accumulation in bronchoalveolar lavage fluid at 10 mg/kg, po administered 1 hr prior to and 7 hrs after ovalbumin challenge for 3 days measured 8 hrs after final dose by cell counting; assay type: functional; conditions: Lung; summary of the method: as §3
Mus musculus [21] = assay: Antiinflammatory activity in BALB/c mouse contact hypersensitivity model assessed as inhibition of FITC-mediated ear swelling at 3 mg/kg, po administered 1 hr prior to and 7 hrs after the FITC-challenge measured 24 hrs after final dose; assay type: functional; summary of the method: as §2
[22] = AUC in BALB/c mouse at 5 mg/kg, po by LC/MS/MS analysis; assay type: ADME, organism-based; parameters: dose 5 mg/kg, route oral; conditions: plasma
[23] = biological target: T1, Prostaglandin D2 receptor 2; assay: Antagonist activity human CRTH2 expressed in chinese hamster CHO cells assessed as inhibition of PGD2-induced [35S]GTPgamma binding by liquid scintillation counting; assay type: functional, cell-based
Summary of the method: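 10 μg human CRTH2 membranes in 20 mM HEPES/KOH pH 7.4, 10 mM MgCl2, 10 μg/mL saponin, 3 μM GDP, 150 mM NaCl, 2% DMSO, 30 °C. Preincubated 10 min, then 0.15 nM [35S]GTPγS for 30 min; stopped by centrifugation. Antagonism tested against 80 nM PGD2. Nonspecific binding with 10 μM GTPγS. Run without BSA.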

[24] = Apparent permeability across human Caco2 cells at 1 uM after 2 hrs by LC/MS/MS analysis; assay type: ADME, cell-based; conditions: Caco-2

Row | SMILES | fraction unbound [1] | bioavailability [2] | CL/F [3] | AUC [4] | fraction unbound [5] | fraction unbound [6] | pKi [7] | microsomal CLint at 1 µM [8] | Emax [9] | microsomal CLint at 1 µM [10] | further results
1 | CS(=O)(=O)c1cccc(C#Cc2cc(Cl)ccc2OCC(=O)O)c1 |  |  |  |  |  |  | 7.82 |  | 10% |  | 
2 | CCCS(=O)(=O)c1cccc(C#Cc2cc(C#N)ccc2OCC(=O)O)c1 |  |  |  |  |  |  | 7.68 |  | 30% |  | 
3 | CCCS(=O)(=O)c1cccc(C#Cc2cc(-c3ccccc3)ccc2OCC(=O)O)c1 |  |  |  |  |  |  | 7.72 |  | 68% |  | 
4 | COCCNS(=O)(=O)c1ccc(C)c(C#Cc2cc(Cl)ccc2OCC(=O)O)c1 |  | 33% | 33.3 mL/min/kg | 831 ng·h/mL |  |  | 8.44 | < 10 µL/min/mg |  | < 10 µL/min/mg | 
5 | Cc1ccc(S(=O)(=O)N2CCOCC2)cc1C#Cc1cc(Cl)ccc1OCC(=O)O |  | 48% | 31.7 mL/min/kg | 1220 ng·h/mL |  |  | 8.44 | < 10 µL/min/mg |  | 10 µL/min/mg | 
6 | O=C(O)COc1ccc(C(F)(F)F)cc1C#Cc1ccccc1Cl |  |  |  |  |  |  | 7.92 |  | 60% |  | 
7 | CS(=O)(=O)c1ccc(F)c(C#Cc2cc(Cl)ccc2OCC(=O)O)c1 | 0.054 | 24% | 6.67 mL/min/kg | 3240 ng·h/mL | 0.013 | 0.011 | 8.48 |  | 10% |  | 
8 | CCCS(=O)(=O)c1ccc(Cl)c(C#Cc2cc(Cl)ccc2OCC(=O)O)c1 | 0.006 | 112% | 16.7 mL/min/kg |  | 0.003 | 0.002 | 8.68 | < 10 µL/min/mg |  | < 10 µL/min/mg | 
9 | CCCS(=O)(=O)c1ccc(F)c(C#Cc2cc(Cl)ccc2OCC(=O)O)c1 | 0.007 |  | 6.67 mL/min/kg | 6140 ng·h/mL | 0.01 | 0.004 | 8.47 | 12 µL/min/mg |  | < 10 µL/min/mg | inhibition in vivo at 10 mg/kg (Mus musculus [12]): 54%; half-life [13]: 1.9 h; inhibition in vivo at 3 mg/kg (Mus musculus [14]): 19%; inhibition in vivo at 30 mg/kg (Mus musculus [15]): 55%; pIC50 [16]: 7.55; pKi [17]: 9.43; inhibition in vivo at 30 mg/kg (Mus musculus [18]): 48%; half-life [19]: 2 h; inhibition in vivo at 10 mg/kg (Mus musculus [20]): 27%; inhibition in vivo at 3 mg/kg (Mus musculus [21]): 36%; AUC [22]: 6140 ng·h/mL; pIC50 [23]: 8.10; Papp at 2 h, 1 µM [24]: 10.8 ×10⁻⁶ cm/s

Continued, in another order:

Row | fraction unbound [1] | bioavailability [2] | CL/F [3] | AUC [4] | fraction unbound [5] | fraction unbound [6] | pKi [7] | microsomal CLint at 1 µM [8] | Emax [9] | microsomal CLint at 1 µM [10] | SMILES | further results
10 | 0.013 | 29% | 8.33 mL/min/kg | 2650 ng·h/mL | 0.003 | 0.004 | 8.34 |  |  |  | CC(C)c1ccc(S(C)(=O)=O)cc1C#Cc1cc(Cl)ccc1OCC(=O)O | 
11 | 0.027 | 49% | 23.3 mL/min/kg | 1800 ng·h/mL | 0.017 | 0.014 | 8.30 | 14 µL/min/mg | 10% | 18 µL/min/mg | Cc1ccc(S(C)(=O)=O)cc1C#Cc1cc(Cl)ccc1OCC(=O)O | 
12 |  | 24% | 18.3 mL/min/kg | 1370 ng·h/mL |  |  | 8.15 |  |  |  | CCCS(=O)(=O)c1ccc(C)c(C#Cc2cc(C#N)ccc2OCC(=O)O)c1 | Activity [9]: inactive
13 | 0.025 | 141% | 11.7 mL/min/kg |  | 0.007 | 0.003 | 8.46 |  |  |  | CS(=O)(=O)c1ccc(Cl)c(C#Cc2cc(Cl)ccc2OCC(=O)O)c1 | AUC [11]: 1390 ng·h/mL
14 |  | 26% | 145 mL/min/kg | 151 ng·h/mL |  |  | 7.92 |  |  |  | CC(C)c1ccc(S(C)(=O)=O)cc1C#Cc1cc(C#N)ccc1OCC(=O)O | 
